Test results as given in article PMC5691919 (ACS Chemical Neuroscience, 2017).
pEC50, pKi: −log10 of the molar value. Where “and” joins values, the source holds several entries; their conditions need not be identical. Identical values can stand only once. Entries after “also recorded” stand apart in the source; their conditions may differ.

Assays:
[1] = biological target: T1, rat DOR (C6-DOR) (Rattus norvegicus, UniProt P33533); test: Stimulation of [35S]-GTPγS binding, C6-DOR membranes; format: biochemical; settings: for % stimulation DOR: percent maximal stimulation relative to DPDPE at 10 μM; for % stimulation DOR / EC50 DOR: dns: does not stimulate; for EC50 DOR: [35S]-GTPγS binding, mean (SEM)
Method in brief: (§1)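 Rat MOR or DOR (C6) and human KOR (CHO) membranes (10–20 μg protein) were incubated 1 h at 25 °C in 50 mM Tris-HCl, 100 mM NaCl, 5 mM MgCl₂, pH 7.4, with 0.1 nM [³⁵S]-GTPγS, 30 μM GDP and varying test compound concentrations, then filtered on GF/C. % stimulation was taken relative to 10 μM DAMGO (MOR), DPDPE (DOR) or U69,593 (KOR). EC50 came from nonlinear regression; at least three assays in duplicate.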

[2] = biological target: T2, human KOR (CHO-KOR) (Homo sapiens, UniProt P41145); test: Stimulation of [35S]-GTPγS binding, CHO-KOR membranes; format: biochemical; settings: for EC50 KOR: [35S]-GTPγS binding, mean (SEM); for EC50 KOR / % stimulation KOR: dns: does not stimulate; for % stimulation KOR: percent maximal stimulation relative to U69,593 at 10 μM
Method in brief: as §1

[3] = biological target: T2, human KOR (CHO-KOR); test: [3H]-diprenorphine competitive displacement binding, CHO-KOR membranes
Method in brief: (§2)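 Membranes came from C6 glioma cells stably expressing rat MOR or DOR, or CHO cells stably expressing human KOR. Membranes (20 μg protein) in 50 mM Tris-HCl pH 7.4 were incubated with 0.2 nM [³H]-diprenorphine and varying test compound concentrations for 1 h at room temperature, then filtered on GF/C. Nonspecific binding was defined with 10 μM naloxone. Ki came from logistic nonlinear regression; at least three assays in duplicate.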

[4] = biological target: T3, rat MOR (C6-MOR) (Rattus norvegicus, UniProt P33535); test: [3H]-diprenorphine competitive displacement binding, C6-MOR membranes
Method in brief: as §2

[5] = biological target: T3, rat MOR (C6-MOR); test: Stimulation of [35S]-GTPγS binding, C6-MOR membranes; format: biochemical; settings: for Emax: read-out: % stimulation MOR; for % stimulation MOR: percent maximal stimulation relative to DAMGO at 10 μM
Method in brief: as §1

[6] = biological target: T1, rat DOR (C6-DOR); test: [3H]-diprenorphine competitive displacement binding, C6-DOR membranes
Method in brief: as §2

[7] = displacement of [3H]-diprenorphine, mean (SEM), n = 3

Row | SMILES | pEC50 [1] | % stimulation DOR [1] | pEC50 [2] | pKi [3] | pKi [4] | pEC50 [5] | Emax [5] [%] | pKi [6] | EC50 KOR [2] | % stimulation KOR [2] | EC50 DOR [1] | % stimulation MOR ([5]; dns: does not stimulate) | EC50 MOR ([5]; [35S]-GTPγS binding, mean (SEM), dns: does not stimulate) | Binding, Ki KOR [3, 7] | Binding, Ki MOR [4, 7]
1 | COc1ccccc1Cc1ccc2c(c1)[C@H](NC(=O)[C@@H](N)Cc1c(C)cc(O)cc1C)CCN2 [Compound 4a] | 6.89 | 16 (2.2) % | 6.00 | 7.27 | 9.47 | 8.05 | 91 | 8.19 | – | – | – | – | – | – | –
2 | COc1cccc(Cc2ccc3c(c2)[C@H](NC(=O)[C@@H](N)Cc2c(C)cc(O)cc2C)CCN3)c1 [Compound 4b] | 6.64 | 10 (2.6) % | – | 7.57 | 9.96 | 8.36 | 99 | 8.27 | dns^d | displayed no agonist effect; also recorded: dns^d | – | – | – | – | –
3 | COc1ccc(Cc2ccc3c(c2)[C@H](NC(=O)[C@@H](N)Cc2c(C)cc(O)cc2C)CCN3)cc1 [Compound 4c] | – | did not stimulate GTPγS binding; also recorded: eliminating stimulation; also recorded: dns^d | – | 7.00 | 9.54 | 8.03 | – | 7.82 | dns^d | displayed no agonist effect; also recorded: eliminating stimulation; also recorded: dns^d | dns^d | 55 (3.4) % | – | – | –
4 | Cc1cc(O)cc(C)c1C[C@H](N)C(=O)N[C@@H]1CCNc2ccc(Cc3ccccc3O)cc21 [Compound 4d] | 5.82 | – | 6.57 | 8.24 | 9.59 | 8.01 | 89 | 8.25 | – | 67% and 67 (3.5) % | – | – | – | – | –
5 | Cc1cc(O)cc(C)c1C[C@H](N)C(=O)N[C@@H]1CCNc2ccc(Cc3cccc(O)c3)cc21 [Compound 4e] | 6.85 | 67% and 67 (1.6) % | 6.64 | 7.80 | 9.72 | 8.32 | 96 | 8.85 | – | – | – | – | – | – | –
6 | Cc1cc(O)cc(C)c1C[C@H](N)C(=O)N[C@@H]1CCNc2ccc(Cc3ccc(O)cc3)cc21 [Compound 4f] | – | did not stimulate GTPγS binding; also recorded: dns^d | – | 6.38 | 8.77 | – | – | 6.89 | dns^d | displayed no agonist effect; also recorded: dns^d | dns^d | no stimulation of GTP binding and dns | dns | – | –
7 | COc1cccc2c1CC(Cc1ccc3c(c1)[C@H](NC(=O)[C@@H](N)Cc1c(C)cc(O)cc1C)CCN3)C2 (stereo partly drawn) [Compound 8a] | – | dns^d | – | 7.17 | – | 8.72 | – | 8.64 | dns^d | low affinity KOR antagonists; also recorded: dns^d | dns^d | 48 (2.9) % | – | – | –
8 | COc1ccc2c(c1)CC(Cc1ccc3c(c1)[C@H](NC(=O)[C@@H](N)Cc1c(C)cc(O)cc1C)CCN3)C2 (stereo partly drawn) [Compound 8b] | – | dns^d | – | 7.48 | 10.10 | 8.10 | – | – | dns | low affinity KOR antagonists and dns | dns^d | 22 (3.7) % | – | – | –
9 | Cc1cc(O)cc(C)c1C[C@H](N)C(=O)N[C@@H]1CCNc2ccc(CC3Cc4cccc(O)c4C3)cc21 (stereo partly drawn) [Compound 8c] | – | no stimulation at DOR; also recorded: dns^d | 7.60 | 9.11 | – | – | – | – | – | 92% and 92 (3.6) % | dns^d | 66 (3.3) % | – | subnanomolar binding affinity | subnanomolar binding affinity
10 | Cc1cc(O)cc(C)c1C[C@H](N)C(=O)N[C@@H]1CCNc2ccc(CC3Cc4ccc(O)cc4C3)cc21 (stereo partly drawn) [Compound 8d] | – | dns | – | 7.39 | 9.09 | 8.15 | – | 7.82 | dns | low affinity KOR antagonists and dns | dns | 16 (2.4) % | – | – | –
